Measurements from ChEMBL document CHEMBL4184228, “Reversed isoniazids: Design, synthesis and evaluation against Mycobacterium tuberculosis” (Bioorg Med Chem, 2018).
Converted amounts (≈) assume the structure as drawn. The source made the active and inactive calls. The rule behind the calls is not given here.

Assays:
[1] = test system: Mycobacterium tuberculosis; test: Antimycobacterial activity against isoniazid mono-resistant Mycobacterium tuberculosis isolate R5401 by two fold serial dilution based fluorescence assay; assay type: functional
Method in brief: (§1)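 MGIT 960 (BACTEC) broth assay in 7H9 with 1% OADC and 0.05% Tween 80. Compounds are 10 mM DMSO stocks, two-fold serially diluted, final DMSO ≤1.2%, top concentration 10 µM. Tubes incubated at 37°C with growth units read daily. MIC99 is set against a 1% drug-free growth control tube.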

[2] = Selectivity index, ratio of IC50 for CHO cells to MIC99 for isoniazid mono-resistant Mycobacterium tuberculosis isolate R5401; assay type: toxicity; conditions: hamster, read-out: Selectivity Index
[3] = test system: Mycobacterium tuberculosis; test: Antimycobacterial activity against isoniazid mono-resistant Mycobacterium tuberculosis isolate R73 by two fold serial dilution based fluorescence assay; assay type: functional; method in brief: as §1
[4] = test system: Mycobacterium tuberculosis; test: Antimycobacterial activity against isoniazid mono-resistant Mycobacterium tuberculosis isolate R4965 by two fold serial dilution based fluorescence assay; assay type: functional; method in brief: as §1
[5] = Selectivity ratio of MIC99 for Mycobacterium tuberculosis H37Rv to MIC99 for isoniazid mono-resistant Mycobacterium tuberculosis isolate R5401; assay type: functional
[6] = test system: Mycobacterium tuberculosis variant bovis BCG; test: Inhibition of efflux pump in Mycobacterium bovis BCG infected in macrophages assessed as accumulation of ethidium bromide at 50 uM by measuring increase in fluorescence intensity after 1 hr by flow cytometric assay relative to control; parameters: Activity: scale not given: the % may be the effect or the level left
[7] = test system: Mycobacterium tuberculosis variant bovis BCG; test: Potency index, ratio of compound effect to CPZ effect for inhibition of efflux pump in Mycobacterium bovis BCG
[8] = test system: Mycobacterium tuberculosis variant bovis BCG; test: Inhibition of efflux pump in Mycobacterium bovis BCG infected in macrophages assessed as accumulation of ethidium bromide at 10 uM by measuring increase in fluorescence intensity after 1 hr by flow cytometric assay; parameters: scale not given: the % may be the effect or the level left
[9] = test system: Mycobacterium tuberculosis variant bovis BCG; test: Inhibition of efflux pump in Mycobacterium bovis BCG infected in macrophages assessed as accumulation of ethidium bromide at 25 uM by measuring increase in fluorescence intensity after 1 hr by flow cytometric assay; parameters: Activity: scale not given: the % may be the effect or the level left

Row | Structure (SMILES) | MIC99 [1] [µM] | selectivity ratio [2] | MIC99 [3] [µM] | MIC99 [4] [µM] | Ratio [5] | inhibition [6] | Activity [6] [%] | Ratio [7] | Activity [8] [%] | Activity [9] [%] | inhibition [9]
1 | O=C(NNCCCN1CCC(=C2c3ccccc3Sc3ccccc32)CC1)c1ccncc1 | 2.5 (≈ 1.14 µg/mL) | 60.8 | > 10 | > 10 | – | – | – | – | – | – | –
2 | O=C(NNCCCN1CCC(N2c3ccccc3Sc3ccccc32)CC1)c1ccncc1 | 2.5 (≈ 1.15 µg/mL) | 48.8 | > 10 | > 10 | 2 | – | – | – | – | – | –
3 | O=C(NNCCCN1c2ccccc2Sc2ccccc21)c1ccncc1 | > 10 | – | > 10 | > 10 | – | Active | – | – | – | – | –
4 | O=C(NNCCCN1CCC(=C2c3ccccc3C=Cc3ccccc32)CC1)c1ccncc1 | 2.5 (≈ 1.13 µg/mL) | 59.2 | > 10 | > 10 | – | – | – | – | – | – | –
5 | O=C(NNCCCNCCCN1c2ccccc2Sc2ccc(Cl)cc21)c1ccncc1 | > 10 | – | > 10 | > 10 | – | – | – | – | – | – | –
6 | O=C(NNCCCN1CCN(C2c3ccccc3CCc3ccccc32)CC1)c1ccncc1 | > 10 | – | > 10 | > 10 | – | – | – | – | – | – | –
7 | O=C(NNCCCN1c2ccccc2Sc2ccccc21)c1ccccc1 | – | – | > 10 | > 10 | – | – | 40 to 90 | 2 | – | – | –
8 | O=C(NNCCCN1c2ccccc2CCc2ccccc21)c1ccncc1 | > 10 | – | > 10 | > 10 | – | Active | – | – | – | – | –
9 | O=C(NNCCCNCCCN1c2ccccc2Sc2ccccc21)c1ccncc1 | > 10 | – | > 10 | > 10 | – | – | – | – | – | – | –
10 | O=C(NNCCCN1CCC(=C2c3ccccc3Sc3ccc(Cl)cc32)CC1)c1ccncc1 | 1.25 (≈ 0.614 µg/mL) | 237 | > 10 | > 10 | – | – | – | – | – | – | –
11 | O=C(NNCCCN1CCC(N2c3ccccc3Sc3ccc(Cl)cc32)CC1)c1ccncc1 | 1 (≈ 0.494 µg/mL) | 37 | > 10 | > 10 | – | – | – | 2 | 40 to 90 | – | –
12 | NNC(=O)c1ccncc1 [ISONIAZID] | 2.5 (≈ 0.343 µg/mL) | > 35 | – | – | – | Active | – | – | – | – | –
13 | O=C(NNCCCN1CCN(C(c2ccccc2)c2ccccc2)CC1)c1ccncc1 | 2.5 (≈ 1.07 µg/mL) | 19.3 | > 10 | > 10 | 2 | – | – | – | – | – | –
14 | O=C(NNCCCN1c2ccccc2Sc2ccc(Cl)cc21)c1ccncc1 | > 10 | – | > 10 | > 10 | – | – | – | 2 | – | 40 to 90 | –
15 | O=C(NNCCCN1c2ccccc2Sc2ccc(Cl)cc21)c1ccccc1 | – | – | > 10 | > 10 | – | – | 40 to 90 | 2 | – | – | –
16 | CN(C)CCCN1c2ccccc2Sc2ccc(Cl)cc21 [CHLORPROMAZINE] | – | – | – | – | – | – | – | – | – | – | Active
17 | O=C(NNCCCN1CCN(C(c2ccccc2)(c2ccccc2)c2ccccc2)CC1)c1ccncc1 | 2.5 (≈ 1.26 µg/mL) | 78.1 | > 10 | > 10 | – | – | – | – | – | – | –
18 | O=C(NNCCCN1CCN(CC(O)(c2ccccc2)c2ccccc2)CC1)c1ccncc1 | 2.5 (≈ 1.15 µg/mL) | 139 | > 10 | > 10 | – | – | – | – | – | – | –
